Common to all, as to assay type: functional, cell-based
The target of assay [1] is T1, Urotensin-2 receptor (Homo sapiens) (UniProt Q9UKP6).
T1 sequence (whole entry): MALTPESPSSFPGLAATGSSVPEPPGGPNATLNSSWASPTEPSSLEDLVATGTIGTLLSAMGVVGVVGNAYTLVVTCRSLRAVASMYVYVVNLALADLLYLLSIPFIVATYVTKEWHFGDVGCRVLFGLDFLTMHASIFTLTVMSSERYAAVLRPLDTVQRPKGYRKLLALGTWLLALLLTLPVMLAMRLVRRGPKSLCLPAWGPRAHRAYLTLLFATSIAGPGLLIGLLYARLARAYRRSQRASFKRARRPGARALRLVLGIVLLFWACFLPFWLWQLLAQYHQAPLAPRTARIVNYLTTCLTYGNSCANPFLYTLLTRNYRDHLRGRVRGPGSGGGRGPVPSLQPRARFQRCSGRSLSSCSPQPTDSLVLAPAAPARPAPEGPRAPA
As to the kind of experiment: Agonist activity at human urotensin-2 receptor transfected in NIH3T3 cells after 5 days by R-SAT assay relative to urotensin-2. The gist of the method: (§1)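 NIH-3T3 cells grown to 80% confluence in DMEM with 10% bovine calf serum and 1% penicillin/streptomycin/glutamine, transfected 18 h with human UII receptor plus β-galactosidase marker, then trypsinized and frozen. Thawed batches were quality-checked with control compound, then incubated with compounds or reference ligands for five days in 5% CO₂. Reporter enzyme activity read at 420 nm.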

The target of assay [2] is T2, Urotensin-2 receptor (Homo sapiens, UniProt Q9UKP6).
T2 sequence (Q9UKP6 whole entry): T1 sequence (whole entry)
The assay is described as follows: (§2) Agonist activity at human urotensin-2 receptor transfected in NIH3T3 cells after 5 days by R-SAT assay. The gist of the method:
as §1

Assay [3] addresses T1, Urotensin-2 receptor (Homo sapiens). The description is as §2. In outline:
as §1

Activity calls are given as the source filed them. No cut-off for these calls is given here.

`CN(C)CCC(NC(=O)Cc1ccc(C(F)(F)F)cc1)c1ccc2ccccc2c1` (stereo not given) gave an Efficacy in assay [1] of 40%.
As to `Cc1ccc(C(CCN(C)C)NC(=O)C#Cc2ccccc2)cc1` (stereo not given), the Efficacy in assay [1] amounted to 131%.
Compound `CN(C)CCC(NC(=O)Cc1ccc(C(F)(F)F)cc1)c1ccc(Cl)cc1` (stereo not given) returned an Efficacy in assay [1] of 53%.
Still for that read-out and setting: as for `CN(C)CCC(NC(=O)/C=C/c1ccccc1)c1ccc(Cl)cc1` (stereo not given), the figure is 128%.
`CN(C)CCC(NC(=O)/C=C/c1ccc(C(F)(F)F)cc1)c1ccc2ccccc2c1` (stereo not given) had an EC50 in assay [2] of 0.135 µM. This compound also had an Efficacy in assay [1] of 117%.
On to `COc1ccc(CCC(=O)NC(CCN(C)C)c2ccc(Cl)cc2)cc1` (stereo not given), for which the Efficacy in assay [1] was found to be 101%.
The compound `Cc1ccc(C(CCN(C)C)NC(=O)CCc2ccc(C(F)(F)F)cc2)cc1` (stereo not given) displayed an Efficacy in assay [1] of 60%.
On to `Cc1ccc(C(CCN(C)C)NC(=O)/C=C/c2ccccc2)cc1` (stereo not given), for which a half-maximal response in assay [2] (EC50) required 1.55 µM. The same compound yielded an Efficacy in assay [1] of 97%.
In assay [1], `CN(C)CCC(NC(=O)C#Cc1ccccc1)c1ccc2ccccc2c1` (stereo not given) displayed an Efficacy of 115%.
Compound `COc1ccc(/C=C/C(=O)NC(CCN(C)C)c2ccc3ccccc3c2)cc1` (stereo not given) gave an EC50 in assay [2] of 0.38 µM. In addition, the Efficacy in assay [1] came to 106%.
`COc1ccc(CC(=O)NC(CCN(C)C)c2ccc(C)cc2)cc1` (stereo not given): the Efficacy in assay [1] was 62%.
Same read-out and setting: as for `COc1ccc(CCC(=O)NC(CCN(C)C)c2ccc(C)cc2)cc1` (stereo not given), the figure is 67%; as for `COc1ccc(CC(=O)NC(CCN(C)C)c2ccc(Cl)cc2)cc1` (stereo not given), 65%; as for `CN(C)CCC(NC(=O)CCc1ccccc1)c1ccc(Cl)cc1` (stereo not given), 139%.
Compound `Cc1ccc(C(CCN(C)C)NC(=O)Cc2ccc(C(F)(F)F)cc2)cc1` (stereo not given) showed an Efficacy in assay [1] of 25%.
Still for that read-out and setting: as for `CN(C)CCC(NC(=O)Cc1ccccc1)c1ccc2ccccc2c1` (stereo not given), the figure is 121%.
For `CN(C)CCC(NC(=O)CCc1ccc(C(F)(F)F)cc1)c1ccc(Cl)cc1` (stereo not given), the Efficacy in assay [1] amounted to 73%.
Turning to `COc1ccc(/C=C/C(=O)NC(CCN(C)C)c2ccc(C)cc2)cc1` (stereo not given), the EC50 in assay [2] was 2 µM. The compound further yielded an Efficacy in assay [1] of 79%.
Regarding `Cc1ccc(C(CCN(C)C)NC(=O)Cc2ccccc2)cc1` (stereo not given), the Efficacy in assay [1] came out at 83%.
In assay [2], `COc1ccc(/C=C/C(=O)NC(CCN(C)C)c2ccc(Cl)cc2)cc1` (stereo not given) had an EC50 of 0.513 µM. This compound gave an Efficacy in assay [1] of 99%.
As for `Cc1ccc(C(CCN(C)C)NC(=O)CCc2ccccc2)cc1` (stereo not given), the Efficacy in assay [1] worked out at 73%.
`CN(C)CCC(NC(=O)CCc1ccccc1)c1ccc2ccccc2c1` (stereo not given) yielded an Efficacy in assay [1] of 107%.
Regarding `Cc1ccc(C(CCN(C)C)NC(=O)/C=C/c2ccc(C(F)(F)F)cc2)cc1` (stereo not given), the EC50 in assay [2] is 0.437 µM. For the same compound, in assay [1], the Efficacy was 96%.
`COc1ccc(CC(=O)NC(CCN(C)C)c2ccc3ccccc3c2)cc1` (stereo not given): the result in assay [3] and in assay [1] was inactive.
In the case of `CN(C)CCC(NC(=O)/C=C/c1ccccc1)c1ccc2ccccc2c1` (stereo not given), the Efficacy in assay [1] was determined as 116%.
In turn, `CN(C)CCC(NC(=O)CCc1ccc(C(F)(F)F)cc1)c1ccc2ccccc2c1` (stereo not given) gave an EC50 in assay [2] of 0.372 µM. This compound yielded an Efficacy in assay [1] of 75%.
Take `CN(C)CCC(NC(=O)/C=C/c1ccc(C(F)(F)F)cc1)c1ccc(Cl)cc1` (stereo not given): in assay [2], a half-maximal effect (EC50) was put at 0.129 µM. Further, the Efficacy in assay [1] worked out at 133%.
The compound `COc1ccc(CCC(=O)NC(CCN(C)C)c2ccc3ccccc3c2)cc1` (stereo not given) showed an EC50 in assay [2] of 1.41 µM. For the same compound, in assay [1], the Efficacy was determined as 113%.
`CN(C)CCC(NC(=O)Cc1ccccc1)c1ccc(Cl)cc1` (stereo not given) displayed an Efficacy in assay [1] of 76%.
Still for that read-out and setting: as for `CN(C)CCC(NC(=O)C#Cc1ccccc1)c1ccc(Cl)cc1` (stereo not given), the figure is 124%.

Broadly, the EC50 is the concentration at which the effect is half-maximal. Higher therefore signals weaker potency.
